From publication PMC4002122 (Chemical Research in Toxicology, 2014)
Marks after values point to notes of the source that are not given here.

Legend:
Assay type in all cases: in vitro ADME
[1] = target: T1, UGT1A7 (Homo sapiens, UniProt Q9HAW7); assay: Steady state kinetics of glucuronidation by recombinant UGT1A7
T1 sequence (Q9HAW7 26-530): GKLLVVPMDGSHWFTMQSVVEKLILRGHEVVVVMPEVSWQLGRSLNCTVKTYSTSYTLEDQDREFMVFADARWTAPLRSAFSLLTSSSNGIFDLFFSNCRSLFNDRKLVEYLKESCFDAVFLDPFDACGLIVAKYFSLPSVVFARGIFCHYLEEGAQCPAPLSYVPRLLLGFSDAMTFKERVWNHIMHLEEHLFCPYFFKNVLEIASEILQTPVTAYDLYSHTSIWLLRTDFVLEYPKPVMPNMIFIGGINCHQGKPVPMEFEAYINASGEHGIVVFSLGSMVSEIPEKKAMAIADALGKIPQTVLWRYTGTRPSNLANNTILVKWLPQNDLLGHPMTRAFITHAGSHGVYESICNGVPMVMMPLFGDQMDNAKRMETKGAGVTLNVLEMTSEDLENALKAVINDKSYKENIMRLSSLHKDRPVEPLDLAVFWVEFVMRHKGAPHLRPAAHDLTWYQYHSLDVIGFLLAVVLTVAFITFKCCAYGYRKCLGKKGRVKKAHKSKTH

[2] = target: T2, UGT1A9 (Homo sapiens, UniProt O60656); assay: Screening of recombinant UGT1A9 for glucuronidation activity; conditions: 250 μM substrate, 5 μg protein, 60 min, 37 °C
T2 sequence (O60656 26-530): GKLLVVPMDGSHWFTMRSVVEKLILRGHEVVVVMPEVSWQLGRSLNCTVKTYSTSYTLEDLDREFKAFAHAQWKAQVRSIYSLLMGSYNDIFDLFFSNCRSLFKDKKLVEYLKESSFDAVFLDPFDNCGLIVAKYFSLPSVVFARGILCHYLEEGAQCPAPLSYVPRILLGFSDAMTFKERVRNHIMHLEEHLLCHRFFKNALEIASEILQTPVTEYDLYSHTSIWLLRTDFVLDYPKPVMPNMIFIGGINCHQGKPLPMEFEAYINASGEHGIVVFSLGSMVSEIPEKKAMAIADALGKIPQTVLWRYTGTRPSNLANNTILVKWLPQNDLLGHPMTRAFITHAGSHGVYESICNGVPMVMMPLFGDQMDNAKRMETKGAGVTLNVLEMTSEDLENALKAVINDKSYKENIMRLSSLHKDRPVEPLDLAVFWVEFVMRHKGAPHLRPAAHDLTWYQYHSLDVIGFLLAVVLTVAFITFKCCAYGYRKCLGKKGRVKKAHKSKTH
How it was run: (§1)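 UGT1A1, 1A3, 1A4 and 1A6–1A10 were His-tagged and expressed in baculovirus-infected Sf9 cells; UGT2B4, 2B7, 2B15 and 2B17 were commercial membranes run per supplier protocol. 5 μg membrane protein with 250 μM substrate, 2 mM UDP-GlcUA, Tris–HCl pH 7.4, MgCl2, saccharolactone, 2% DMSO; 37 °C, 60 min; no-substrate controls. Products measured by HPLC-UV/vis; β-glucuronidase hydrolysis separated O- from carboxyl glucuronides.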

[3] = target: T3, UGT1A1 (Homo sapiens, UniProt P22309); assay: Steady state kinetics of glucuronidation by recombinant UGT1A1
T3 sequence (P22309 26-533): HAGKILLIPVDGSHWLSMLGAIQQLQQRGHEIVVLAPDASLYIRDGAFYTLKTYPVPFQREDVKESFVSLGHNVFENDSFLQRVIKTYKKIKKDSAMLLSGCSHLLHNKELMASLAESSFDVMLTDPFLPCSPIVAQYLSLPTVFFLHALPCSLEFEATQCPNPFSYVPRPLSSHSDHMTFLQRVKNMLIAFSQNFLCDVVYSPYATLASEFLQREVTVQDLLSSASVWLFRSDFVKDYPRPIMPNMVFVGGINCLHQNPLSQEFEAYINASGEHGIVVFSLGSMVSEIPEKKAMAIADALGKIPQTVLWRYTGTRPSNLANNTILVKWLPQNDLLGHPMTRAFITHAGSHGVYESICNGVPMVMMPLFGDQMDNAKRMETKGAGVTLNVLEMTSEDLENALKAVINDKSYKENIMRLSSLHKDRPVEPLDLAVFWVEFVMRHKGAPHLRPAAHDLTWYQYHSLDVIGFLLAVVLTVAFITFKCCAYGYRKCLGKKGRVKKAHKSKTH

[4] = target: T4, UGT1A6 (Homo sapiens, UniProt P19224); assay: Screening of recombinant UGT1A6 for glucuronidation activity; conditions: 250 μM substrate, 5 μg protein, 60 min, 37 °C
T4 sequence (P19224 27-532): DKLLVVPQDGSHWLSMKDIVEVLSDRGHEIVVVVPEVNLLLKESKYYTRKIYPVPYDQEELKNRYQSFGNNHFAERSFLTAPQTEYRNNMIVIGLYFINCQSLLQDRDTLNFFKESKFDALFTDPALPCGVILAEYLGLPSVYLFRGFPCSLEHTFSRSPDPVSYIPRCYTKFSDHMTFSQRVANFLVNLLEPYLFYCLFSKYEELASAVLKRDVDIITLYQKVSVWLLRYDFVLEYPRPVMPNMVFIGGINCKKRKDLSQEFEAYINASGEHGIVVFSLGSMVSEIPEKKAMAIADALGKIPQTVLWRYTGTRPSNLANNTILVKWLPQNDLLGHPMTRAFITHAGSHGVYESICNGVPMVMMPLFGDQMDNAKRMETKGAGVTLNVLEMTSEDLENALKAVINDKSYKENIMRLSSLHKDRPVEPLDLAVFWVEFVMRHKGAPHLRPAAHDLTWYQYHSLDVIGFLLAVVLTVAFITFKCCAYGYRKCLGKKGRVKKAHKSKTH
How it was run: as §1

[5] = target: T5, UGT1A3 (Homo sapiens, UniProt P35503); assay: Screening of recombinant UGT1A3 for glucuronidation activity; conditions: 250 μM substrate, 5 μg protein, 60 min, 37 °C
T5 sequence (P35503 29-534): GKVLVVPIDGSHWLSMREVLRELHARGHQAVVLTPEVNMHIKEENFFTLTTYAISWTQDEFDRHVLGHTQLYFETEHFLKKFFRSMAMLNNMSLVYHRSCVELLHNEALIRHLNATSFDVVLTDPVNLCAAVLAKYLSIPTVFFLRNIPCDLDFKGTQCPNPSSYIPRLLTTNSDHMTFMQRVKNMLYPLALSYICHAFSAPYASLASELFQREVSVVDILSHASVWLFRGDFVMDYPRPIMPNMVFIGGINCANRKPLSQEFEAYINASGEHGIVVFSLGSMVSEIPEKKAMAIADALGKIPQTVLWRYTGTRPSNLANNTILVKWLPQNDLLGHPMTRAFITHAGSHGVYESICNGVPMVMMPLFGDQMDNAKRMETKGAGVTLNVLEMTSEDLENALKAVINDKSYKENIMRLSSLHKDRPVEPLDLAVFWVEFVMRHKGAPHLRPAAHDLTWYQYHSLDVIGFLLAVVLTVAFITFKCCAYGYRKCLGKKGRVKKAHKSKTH
How it was run: as §1

NI-12a-COO-gluc formation ([1]; COO-glucuronide)	Ks ([1]; NI-12a-O-gluc formation, USI model) [µM]	glucuronidation activity (glucuronide formed) [2]	NI-12a-COO-gluc formation ([3]; COO-glucuronide)	NI-12a-O-gluc formation ([3]; O-glucuronide)	glucuronidation activity (glucuronide formed) [4]	glucuronidation activity (glucuronide formed) [5]	NI-ST-05–N–O-gluc formation ([1]; N–O-glucuronide)	kinetic model ([3]; NI-ST-05–N–O-gluc formation, estimated based on an incomplete data set)	Vmax ([3]; NI-ST-05–N–O-gluc formation, estimated based on an incomplete data set, assuming M–M kinetics)	Structure (SMILES)	kinetic model ([1]; NI-12a-O-gluc formation)
not produced	242 ± 133	only the hydroxyl metabolite	too low to be assessed	not produced	not active	both COO- and O-glucuronides				COc1ccc(/C=C(/C(=O)O)c2cc(OC)c(OC)c(OC)c2)cc1O [NI-12a, (E)-3-(3-hydroxy-4-methoxyphenyl)-2-(3,4,5-trimethoxyphenyl)acrylic acid]	uncompetitive substrate inhibition and USI
		No activity			No activity	No activity				COc1cc(/C=C/c2cc([N+](=O)[O-])c(O)c([N+](=O)[O-])c2)cc(OC)c1 [DNR-1, (E)-4-(3,5-dimethoxystyryl)-2,6-dinitrophenol]	

Structure (SMILES)	NI-12a-COO-gluc formation ([1]; COO-glucuronide)	Ks ([1]; NI-12a-O-gluc formation, USI model) [µM]	glucuronidation activity (glucuronide formed) [2]	NI-12a-COO-gluc formation ([3]; COO-glucuronide)	NI-12a-O-gluc formation ([3]; O-glucuronide)	glucuronidation activity (glucuronide formed) [4]	glucuronidation activity (glucuronide formed) [5]	NI-ST-05–N–O-gluc formation ([1]; N–O-glucuronide)	kinetic model ([3]; NI-ST-05–N–O-gluc formation, estimated based on an incomplete data set)	Vmax ([3]; NI-ST-05–N–O-gluc formation, estimated based on an incomplete data set, assuming M–M kinetics)	kinetic model ([1]; NI-12a-O-gluc formation)
COc1ccc(C=Cc2cc(OC)cc(OC)c2/C=N/O)cc1 [NI-ST-05, (E)-2,4-dimethoxy-6-(4-methoxystyryl)benzaldehyde oxime]			catalyzed the formation of the C=N–O-glucuronide			inactive	inactive	not produced	M–M ^b	0.21 ± 0.02 ^b nmol/mg/min	
